Reference: ChEMBL document CHEMBL1123564, “C-terminal deletions in agonistic and antagonistic analogues of vasopressin that improve their specificities for antidiuretic (V2) and vasopressor (V1) receptors” (J Med Chem, 1987)

How the values were obtained:
[1] = species: Rattus norvegicus; experiment: Compound was tested for antidiuretic activity in rats under ethanol anesthesia; type: functional, Urine
Outline: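 Rats under ethanol anesthesia were given antidiuretic agonist assays against the USP posterior pituitary reference standard. Activity is expressed in units/mg.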

[2] = species: Rattus norvegicus; experiment: Antivasopressor activity in phenoxybenzamine treated rats under urethane anesthesia was determined; Agonistic activity was observed; type: functional

## N=C(N)NCCC[C@H](NC(=O)[C@@H]1CCCN1C(=O)[C@@H]1CSSC[C@H](N)C(=O)N[C@@H](Cc2ccc(O)cc2)C(=O)N[C@@H](Cc2ccccc2)C(=O)N[C@@H](CCC(N)=O)C(=O)N[C@@H](CC(N)=O)C(=O)N1)C(=O)NCC(N)=O [VASOPRESSIN]
[1]
  Antidiuretic activity: 330 U/mg
[2]
  vasopressor activity: 382 units/mg
